For assay [1], the target named is T1, Oleandomycin glycosyltransferase (Streptomyces antibioticus) (UniProt Q53685).
T1 sequence (whole entry): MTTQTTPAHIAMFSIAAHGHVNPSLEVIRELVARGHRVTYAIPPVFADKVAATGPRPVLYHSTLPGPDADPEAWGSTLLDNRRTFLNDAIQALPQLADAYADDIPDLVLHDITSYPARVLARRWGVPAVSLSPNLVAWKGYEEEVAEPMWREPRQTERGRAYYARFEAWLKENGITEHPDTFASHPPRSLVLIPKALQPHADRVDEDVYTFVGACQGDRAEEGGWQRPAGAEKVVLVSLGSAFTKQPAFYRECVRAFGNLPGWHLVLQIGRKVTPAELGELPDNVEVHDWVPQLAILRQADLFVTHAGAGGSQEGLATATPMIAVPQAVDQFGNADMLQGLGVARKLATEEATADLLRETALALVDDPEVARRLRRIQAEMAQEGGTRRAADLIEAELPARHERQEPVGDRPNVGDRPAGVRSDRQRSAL
Kind of assay: Activity of Streptomyces antibioticus wild-type OleD assessed as conversion rate of compound to produce glucoside 3 using NDP sugar UDP-6-deoxy-glucose after 3 hrs by HPLC. The method in brief: (§1)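 End-point donor-specificity assay with purified OleD enzyme. Percentage conversion was read after 3 h. Quenched reactions were run by reverse-phase C18 HPLC with a 10–90% CH3CN gradient in 0.1% formic acid/H2O over 20 min at 1 ml min–1, with detection at 254 nm. Products were identified by LC-MS, by comparison to standards where available, and by fluorescence.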

In assay [2] the test system is T2, Oleandomycin glycosyltransferase (Streptomyces antibioticus), Q53685 [P67T,S132F,A242V].
T2 sequence (whole entry): T1 sequence (whole entry) with P67T, S132F, A242V
The experiment in a line: Activity of Streptomyces antibioticus OleD P67T/S132F/A242V mutant assessed as conversion rate of compound to produce glucoside 3 using NDP sugar donor UDP-2-amino-glucose after 3 hrs by HPLC. The method, boiled down:
as §1

Assay [3] relates to T3, Oleandomycin glycosyltransferase (Streptomyces antibioticus), Q53685 [S132F].
T3 sequence (whole entry): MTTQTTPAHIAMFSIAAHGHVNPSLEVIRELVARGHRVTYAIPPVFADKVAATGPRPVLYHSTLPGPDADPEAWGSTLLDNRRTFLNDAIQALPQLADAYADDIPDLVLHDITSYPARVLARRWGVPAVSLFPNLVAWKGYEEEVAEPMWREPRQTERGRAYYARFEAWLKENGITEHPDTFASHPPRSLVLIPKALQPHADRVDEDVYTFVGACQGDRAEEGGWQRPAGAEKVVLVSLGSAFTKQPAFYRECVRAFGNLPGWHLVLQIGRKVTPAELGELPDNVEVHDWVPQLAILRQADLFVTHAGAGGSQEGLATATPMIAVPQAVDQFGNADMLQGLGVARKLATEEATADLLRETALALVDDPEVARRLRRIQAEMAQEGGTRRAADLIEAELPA
The experiment in a line: Activity of Streptomyces antibioticus OleD S132F mutant assessed as conversion rate of compound to produce glucoside 3 using NDP sugar donor UDP-6-azido-glucose after 3 hrs by HPLC. The method in brief: as §1

Positions count from the first letter of the chain named.

With `Cc1cc(=O)oc2cc(O)ccc12`, the values for the Activity in assay [1], in assay [2] and in assay [3] were 6%, 24% and 1%, respectively.

These data come from ChEMBL document CHEMBL1221207, “Expanding the promiscuity of a natural-product glycosyltransferase by directed evolution” (Nat Chem Biol, 2007).
